The values below come from ChEMBL document CHEMBL4680153, “New Spisulosine Derivative promotes robust autophagic response to cancer cells” (Eur J Med Chem, 2020).

By IC50 is commonly meant the midpoint of a concentration-inhibition curve. The inhibition is the drop in the measured response relative to a control, in per cent.

Molecules are shown by their SMILES. Activity calls are given as the source filed them. No cut-off for these calls is given here.

The test system of the first assay is PC-3. Nature of the assay: Cytotoxicity against human PC-3 cells assessed as reduction in cell viability incubated for 48 hrs by MTT assay. The following applies: PC-3, 48 h. In kind it is functional, cell-based. Background: Tetrazolium assays rely on reduction of a dye to a coloured formazan, in cell work by metabolically active cells.
Consider `CCCCCCCCCCCCCCC[C@@H](O)[C@H](C)N`, for which the IC50 amounted to 1000 nM.

The test system of another assay is A549. Nature of the assay: Antiproliferative activity against human A549 cells assessed as reduction in cell growth at 10 uM incubated for 48 hrs by SRB assay relative to control. In kind it is functional.
Settings: not given
In a few lines: (§1)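 Early-passage cells plated at 40% confluency and left overnight, then exposed to 10 μM compound for 48 h. Growth was measured by sulforhodamine B staining, with absorbance at 510 nm. Percent growth inhibition was calculated against untreated cells.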
On the technique in general: In SRB staining, fixed cells bind dye roughly in proportion to their protein.
With `CC(C)(C)OC(=O)N[C@H](CO)CO[Si](c1ccccc1)(c1ccccc1)C(C)(C)C`, the inhibition at 10 µM is 25.4%.
Consider `CCCCCCCCCCCCCC[C@H](OCOC)[C@H](CN1CCCCC1)NC(=O)OC(C)(C)C`, for which the inhibition at 10 µM came out at 19%.
On to `CCCCCCCCCCCCCC[C@H](OCOC)[C@H](CO)NC(=O)OC(C)(C)C`, for which the inhibition at 10 µM came out at 25.9%.
`COc1cccc2c1C(=O)c1c(O)c3c(c(O)c1C2=O)C[C@@](O)(C(=O)CO)C[C@@H]3O[C@H]1C[C@H](N)[C@H](O)[C@H](C)O1` [DOXORUBICIN]: the inhibition at 10 µM stood at 80.2%.
With `CCCCCCCCCCCCCC[C@H](O)[C@H](Cc1ccc(OC)cc1)NC(=O)OC(C)(C)C`, the inhibition at 10 µM was found to be 23.4%.
As to `CCCCCCCCCCCCCC[C@H](O)[C@H](CN(C(C)C)C(C)C)NC(=O)OC(C)(C)C`, the inhibition at 10 µM amounted to 22.9%.
`CCCCCCCCCCCCCC[C@H](OCOC)[C@H](CN(C(C)C)C(C)C)NC(=O)OC(C)(C)C`: the inhibition at 10 µM came out at 22.6%.

In the next assay the test system is DLD-1. Nature of the assay: Antiproliferative activity against human DLD-1 cells assessed as reduction in cell growth at 10 uM incubated for 48 hrs by SRB assay relative to control. In kind it is functional.
Settings: not given
The method, boiled down:
as §1
In the case of `CC(C)(C)OC(=O)N[C@H](CO)CO[Si](c1ccccc1)(c1ccccc1)C(C)(C)C`, the inhibition at 10 µM is 73.5%.
For `CCCCCCCCCCCCCC[C@H](OCOC)[C@H](CN1CCCCC1)NC(=O)OC(C)(C)C`, the inhibition at 10 µM turned out to be 43.7%.
The same measure, in the same setting: the result for `CCCCCCCCCCCCCC[C@H](OCOC)[C@H](CO)NC(=O)OC(C)(C)C` reads 54.8%; that for `COc1cccc2c1C(=O)c1c(O)c3c(c(O)c1C2=O)C[C@@](O)(C(=O)CO)C[C@@H]3O[C@H]1C[C@H](N)[C@H](O)[C@H](C)O1` [DOXORUBICIN], 76.7%.
In the case of `CCCCCCCCCCCCCC[C@H](O)[C@H](Cc1ccc(OC)cc1)NC(=O)OC(C)(C)C`, the inhibition at 10 µM amounted to 27.9%.
With `CCCCCCCCCCCCCC[C@H](O)[C@H](CN(C(C)C)C(C)C)NC(=O)OC(C)(C)C`, the inhibition at 10 µM came to 34.8%.
As to `CCCCCCCCCCCCCC[C@H](OCOC)[C@H](CN(C(C)C)C(C)C)NC(=O)OC(C)(C)C`, the inhibition at 10 µM was 53.9%.

The subject of the next assay is HL-60. Briefly: Cytotoxicity against human HL-60 cell.
Settings: not given
It counts as functional, cell-based.
For the molecule `CCCCCCCCCCCCCCC[C@@H](O)[C@H](C)N`, half-maximal inhibition (IC50) was put at 100 nM.

A further assay deals with MDA-MB-231. Nature of the assay: Antiproliferative activity against human MDA-MB-231 cells assessed as reduction in cell growth at 10 uM incubated for 48 hrs by SRB assay relative to control. It counts as functional.
Settings: not given
In a few lines:
as §1
For the molecule `CC(C)(C)OC(=O)N[C@H](CO)CO[Si](c1ccccc1)(c1ccccc1)C(C)(C)C`, the inhibition at 10 µM turned out to be 32.3%.
On to `CCCCCCCCCCCCCC[C@H](OCOC)[C@H](CN1CCCCC1)NC(=O)OC(C)(C)C`, for which the inhibition at 10 µM worked out at 9.84%.
`CCCCCCCCCCCCCC[C@H](OCOC)[C@H](CO)NC(=O)OC(C)(C)C`: the inhibition at 10 µM is -5.67%.
Still for that read-out and setting: as for `COc1cccc2c1C(=O)c1c(O)c3c(c(O)c1C2=O)C[C@@](O)(C(=O)CO)C[C@@H]3O[C@H]1C[C@H](N)[C@H](O)[C@H](C)O1` [DOXORUBICIN], the figure is 80.2%; as for `CCCCCCCCCCCCCC[C@H](O)[C@H](Cc1ccc(OC)cc1)NC(=O)OC(C)(C)C`, -16.5%; as for `CCCCCCCCCCCCCC[C@H](O)[C@H](CN(C(C)C)C(C)C)NC(=O)OC(C)(C)C`, -1.17%.
Still for that read-out and setting: as for `CCCCCCCCCCCCCC[C@H](OCOC)[C@H](CN(C(C)C)C(C)C)NC(=O)OC(C)(C)C`, the figure is 31%.

For a further assay, the system named is DLD-1. Briefly: Induction of autophagy in human DLD-1 cells assessed as reduction in cell viability at 7.5 uM incubated for 24 hrs in presence of Bafilomycin-A1 by crystal violet staining based phase contrast microscopic analysis. In kind it is functional.
Settings: not given
As to `CCCCCCCCCCCCCCC[C@@H](O)[C@H](C)N`, the result was Active.

Another assay deals with HT-29. Briefly: Antiproliferative activity against human HT-29 cells assessed as reduction in cell growth at 10 uM incubated for 48 hrs by SRB assay relative to control. It counts as functional.
Settings: not given
In a few lines:
as §1
As for `CC(C)(C)OC(=O)N[C@H](CO)CO[Si](c1ccccc1)(c1ccccc1)C(C)(C)C`, the inhibition at 10 µM turned out to be 46.2%.
Turning to `CCCCCCCCCCCCCC[C@H](OCOC)[C@H](CN1CCCCC1)NC(=O)OC(C)(C)C`, the inhibition at 10 µM was 14.2%.
For `CCCCCCCCCCCCCC[C@H](OCOC)[C@H](CO)NC(=O)OC(C)(C)C`, the inhibition at 10 µM stood at 22%.
`COc1cccc2c1C(=O)c1c(O)c3c(c(O)c1C2=O)C[C@@](O)(C(=O)CO)C[C@@H]3O[C@H]1C[C@H](N)[C@H](O)[C@H](C)O1` [DOXORUBICIN]: the inhibition at 10 µM amounted to 78.4%.
Take `CCCCCCCCCCCCCC[C@H](O)[C@H](Cc1ccc(OC)cc1)NC(=O)OC(C)(C)C`: the inhibition at 10 µM was -7.41%.
On the same count and under the same terms, the result for `CCCCCCCCCCCCCC[C@H](O)[C@H](CN(C(C)C)C(C)C)NC(=O)OC(C)(C)C` reads 11.6%; that for `CCCCCCCCCCCCCC[C@H](OCOC)[C@H](CN(C(C)C)C(C)C)NC(=O)OC(C)(C)C`, 19.9%.

Another assay concerns DLD-1. Briefly: Induction of apoptosis in human DLD-1 cells assessed as late apoptotic cells at 7.5 uM incubated for 18 hrs by Annexin V-FITC and propidium iodide staining based flow cytometry analysis (reference value: 5.7 %). It counts as functional.
Settings: not given
(Flow cytometry measures light scatter and fluorescence of single cells or particles in a stream.)
`CCCCCCCCCCCCCCC[C@@H](O)[C@H](C)N`: the Activity is recorded as 3.4%.

For a further assay, the system named is LNCaP. Briefly: Cytotoxicity against human LNCaP cells assessed as reduction in cell viability incubated for 48 hrs by MTT assay.
Settings: not given
In kind it is functional, cell-based.
`CCCCCCCCCCCCCCC[C@@H](O)[C@H](C)N`: the IC50 is 1000 nM.

The subject of the next assay is DLD-1. Nature of the assay: Induction of apoptosis in human DLD-1 cells assessed as necrotic cells at 7.5 uM incubated for 18 hrs by Annexin V-FITC and propidium iodide staining based flow cytometry analysis (reference value: 4.1 %). In kind it is functional.
Settings: not given
Turning to `CCCCCCCCCCCCCCC[C@@H](O)[C@H](C)N`, the Activity was 4.2%.

The test system of the next assay is NCI-H358. Briefly: Antiproliferative activity against human NCI-H358 cells assessed as reduction in cell growth at 10 uM incubated for 48 hrs by SRB assay relative to control. It counts as functional.
Settings: not given
In a few lines:
as §1
For the molecule `CC(C)(C)OC(=O)N[C@H](CO)CO[Si](c1ccccc1)(c1ccccc1)C(C)(C)C`, the inhibition at 10 µM amounted to 53.4%.
`CCCCCCCCCCCCCC[C@H](OCOC)[C@H](CN1CCCCC1)NC(=O)OC(C)(C)C`: the inhibition at 10 µM came to 15.2%.
On to `CCCCCCCCCCCCCC[C@H](OCOC)[C@H](CO)NC(=O)OC(C)(C)C`, for which the inhibition at 10 µM is 18.4%.
Take `COc1cccc2c1C(=O)c1c(O)c3c(c(O)c1C2=O)C[C@@](O)(C(=O)CO)C[C@@H]3O[C@H]1C[C@H](N)[C@H](O)[C@H](C)O1` [DOXORUBICIN]: the inhibition at 10 µM is 77.5%.
`CCCCCCCCCCCCCC[C@H](O)[C@H](Cc1ccc(OC)cc1)NC(=O)OC(C)(C)C`: the inhibition at 10 µM came to 6.37%.
For `CCCCCCCCCCCCCC[C@H](O)[C@H](CN(C(C)C)C(C)C)NC(=O)OC(C)(C)C`, the inhibition at 10 µM was 11.3%.
For the molecule `CCCCCCCCCCCCCC[C@H](OCOC)[C@H](CN(C(C)C)C(C)C)NC(=O)OC(C)(C)C`, the inhibition at 10 µM is 26.6%.

Another assay has as its system DLD-1. Nature of the assay: Induction of apoptosis in human DLD-1 cells assessed as viable cells at 7.5 uM incubated for 18 hrs by Annexin V-FITC and propidium iodide staining based flow cytometry analysis (reference value: 85.2 %). It counts as functional. The following applies: read-out: Activity.
For `CCCCCCCCCCCCCCC[C@@H](O)[C@H](C)N`, the viability at 7.5 µM is 78%.

The next assay deals with HCT-116. Nature of the assay: Cytotoxicity against human HCT-116 cell. In kind it is functional, cell-based.
Settings: not given
Turning to `CCCCCCCCCCCCCCC[C@@H](O)[C@H](C)N`, the IC50 worked out at 100 nM.

The test system of the next assay is DLD-1. Nature of the assay: Induction of apoptosis in human DLD-1 cells assessed as early apoptotic cells at 7.5 uM incubated for 18 hrs by Annexin V-FITC and propidium iodide staining based flow cytometry analysis (reference value: 4.95 %). In kind it is functional.
Settings: not given
On to `CCCCCCCCCCCCCCC[C@@H](O)[C@H](C)N`, for which the Activity came to 14.2%.

The next assay concerns KB. Nature of the assay: Cytotoxicity against human KB cell. In kind it is functional, cell-based.
Settings: not given
In turn, `CCCCCCCCCCCCCCC[C@@H](O)[C@H](C)N` displayed an IC50 of 100 nM.

Another assay has as its system MCF7. Nature of the assay: Antiproliferative activity against human MCF7 cells assessed as reduction in cell growth at 10 uM incubated for 48 hrs by SRB assay relative to control.
Settings: not given
It counts as functional. The method, boiled down:
as §1
For the molecule `CC(C)(C)OC(=O)N[C@H](CO)CO[Si](c1ccccc1)(c1ccccc1)C(C)(C)C`, the inhibition at 10 µM turned out to be 28.3%.
Still for that read-out and setting: as for `CCCCCCCCCCCCCC[C@H](OCOC)[C@H](CN1CCCCC1)NC(=O)OC(C)(C)C`, the figure is 27.3%; as for `CCCCCCCCCCCCCC[C@H](OCOC)[C@H](CO)NC(=O)OC(C)(C)C`, 10.2%.
Regarding `COc1cccc2c1C(=O)c1c(O)c3c(c(O)c1C2=O)C[C@@](O)(C(=O)CO)C[C@@H]3O[C@H]1C[C@H](N)[C@H](O)[C@H](C)O1` [DOXORUBICIN], the inhibition at 10 µM amounted to 88.5%.
With `CCCCCCCCCCCCCC[C@H](O)[C@H](Cc1ccc(OC)cc1)NC(=O)OC(C)(C)C`, the inhibition at 10 µM was 8.77%.
For the molecule `CCCCCCCCCCCCCC[C@H](O)[C@H](CN(C(C)C)C(C)C)NC(=O)OC(C)(C)C`, the inhibition at 10 µM is 25.3%.
Take `CCCCCCCCCCCCCC[C@H](OCOC)[C@H](CN(C(C)C)C(C)C)NC(=O)OC(C)(C)C`: the inhibition at 10 µM was 26.9%.

A further assay concerns DLD-1. Briefly: Induction of apoptosis in human DLD-1 cells assessed as increase in PARP cleavage at 5 to 7.5 uM by Western blot analysis. In kind it is functional, cell-based. Conditions: dose 5-7.5 µM. In a few lines:
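DLD-1 cells were treated at 7.5 μM for 18 h and lysed in NP-40 buffer containing protease and phosphatase inhibitors. Protein was quantified by BCA, and equal amounts were run on 15% SDS-PAGE and transferred to PVDF. Cleaved PARP was probed and detected by enhanced chemiluminescence.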
Take `CCCCCCCCCCCCCCC[C@@H](O)[C@H](C)N`: the result was Active.
